Compound activity (PubChem BioAssay)
NR2E3 ag-1 – activates human NR2E3 receptor; 360,000 tested, 0.35% active; inhibition of corepressor binding, % at 3.98 µM; Q9Y5X4; CHO-S Gal4-NCOR/VP16-NR2E3 two-hybrid, luciferase;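 active means inhibition above the mean of all tested compounds plus 3 SD, cut at about 70% in these data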;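 further: higher means lower luciferase signal from less NR2E3 corepressor binding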
GalR3 antag – blocks the human galanin receptor 3. inhibition, % at 3 µM. HEK293 GalR3-CNG cAMP membrane potential fluorescence; galR3 body fused to GalR1 C-terminus. 360,000 tested, 0.44% active. O60755;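 active means inhibition above the screen-wide average plus 3 SD, cut at about 13% in these data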;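 further: forskolin and galanin both at EC90 stimulate the cells; cAMP rise reported by CNG channel membrane potential dye signal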
Target sequence (O60755 1-299 limits assumed): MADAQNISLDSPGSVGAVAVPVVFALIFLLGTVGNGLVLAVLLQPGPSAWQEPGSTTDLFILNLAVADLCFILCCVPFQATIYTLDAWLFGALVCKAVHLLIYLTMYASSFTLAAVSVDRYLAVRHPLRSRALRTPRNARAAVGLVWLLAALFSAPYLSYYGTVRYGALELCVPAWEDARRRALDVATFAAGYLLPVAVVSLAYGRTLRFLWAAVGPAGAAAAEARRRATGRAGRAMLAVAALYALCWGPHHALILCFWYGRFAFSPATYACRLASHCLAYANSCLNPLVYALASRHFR
NR2F2 inh – blocks human COUP-TFII nuclear receptor; HEK293T NGFI-A luciferase reporter, luminescence; inhibition, % at 8.6 µM; 370,000 tested, 0.7% active;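 active means inhibition above a per-plate cutoff, mean inhibition of test wells between control levels plus 3 SD, cut at about 38% in these data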;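 further: cells cotransfected with COUP-TFII expression vector driving the NGFI-A reporter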
Target sequence (P24468 whole entry, looked up): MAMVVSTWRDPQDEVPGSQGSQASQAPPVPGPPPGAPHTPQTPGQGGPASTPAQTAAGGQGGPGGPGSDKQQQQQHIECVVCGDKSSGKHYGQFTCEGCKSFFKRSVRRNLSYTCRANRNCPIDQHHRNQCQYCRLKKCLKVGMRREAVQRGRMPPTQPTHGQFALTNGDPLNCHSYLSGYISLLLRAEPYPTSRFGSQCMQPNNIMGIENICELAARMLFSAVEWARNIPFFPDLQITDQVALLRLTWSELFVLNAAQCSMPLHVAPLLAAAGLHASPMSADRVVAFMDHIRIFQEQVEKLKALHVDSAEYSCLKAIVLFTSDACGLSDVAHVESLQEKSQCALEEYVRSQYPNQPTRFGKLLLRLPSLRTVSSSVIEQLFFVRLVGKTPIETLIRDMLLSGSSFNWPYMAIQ
NR2E3 ag-2 – agonists of human nuclear receptor NR2E3. 320,000 tested, 0.12% active. Q9Y5X4. GST-NR2E3/biotin-RetCOR TR-FRET, 1536-well. AID 2300. inhibition of corepressor binding, % at 4.78 µM;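 active means percent inhibition above the cutoff of mean plus 3 SD of all tested compounds, set per screening campaign, cut at about 20% in these data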
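Format: 1536-well format; test system: GST-NR2E3 and biotin-RetCOR proteins; read-out basis: percent inhibition of TR-FRET ratio; timing: 5 h incubation at 4 °C; detection: time-resolved FRET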
CHT allo act – allosterically activates the human high affinity choline transporter; CHT-expressing cells, membrane potential dye, choline EC20; hits give high values; LV-AA mutant CHT in HEK293 cells; AID 488977; B-score at 10 µM; 310,000 tested, 0.49% active;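 active means initial fluorescence not abnormally high and integrated response B-score, plate-corrected, over 3 SD above library mean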
CHT inh – inhibits the human high affinity choline transporter | AID 488975 | 310,000 tested, 0.86% active | B-score at 10 µM | CHT-expressing cells, membrane potential dye, choline response; hits give low values;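 active means B-score over 3 SD under the library average, and starting fluorescence ratio not unusually high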;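 further: choline stimulus applied at its EC90 after an EC20 pre-addition; B-score computed on integrated fluorescence ratio after choline addition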
NR2E3 ag confirm – confirmation of human NR2E3 nuclear receptor agonists; activation (reported as inhibition), % at 3.98 µM; AID 2379; cell-free NR2E3 corepressor release, TR-FRET, 5 h; 360 tested, 39% active; shares compounds with NR2E3 ag-2; in the data active means activation above about 20%
PPARg-NCOR2 ag – releases PPARgamma from NCOR2 in NR2E3 counter-screen. shares compounds with NR2E3 ag-2. TR-FRET PPARg-NCOR2 coregulator interaction, biochemical. inhibition, % at 3.98 µM. 360 tested, 45% active; in the data active means inhibition above about 20%
Each line names hits and unclear results; the compound was inactive in the other large screens (follow-up assays come after a bar, where shown). Most compounds without a hit are left out; they make up all but 2.3% or so of the library.

COc1ccc(CCC(=O)N2CCc3ccccc32)cc1	none
COc1ccc2c(c1)[nH]c1c(=O)n(CCCN3CCOCC3)cnc12	none
C[C@@H]1CCN(C2CC2)S(=O)(=O)c2ccc(N3CC[C@@H](N(C)C)C3)cc2O1	none (no result: NR2E3 ag-1, GalR3 antag, NR2E3 ag-2, CHT allo act, CHT inh)
O=C(O)c1ccc(-n2cccc2/C=C2/SC(=O)N(CC(=O)N3CCCC3)C2=O)cc1	NR2E3 ag-2 20.6 | NR2E3 ag confirm inactive | PPARg-NCOR2 ag inactive
COc1ccc(-c2csc3ncnc(N4CCN(c5ccc(OC)cc5)CC4)c23)cc1	none
Cc1cc(C2C(C#N)=C(N)SC(N)=C2C#N)c(C)s1	NR2E3 ag-2 23.6 (no result: GalR3 antag, NR2F2 inh) | NR2E3 ag confirm inactive | PPARg-NCOR2 ag 38.4
O=C(C[n+]1ccccc1)N/N=C/c1cc(Br)cc(Br)c1O	none (no result: GalR3 antag, NR2F2 inh)
COc1ccc(S[C@]2(C(=O)NC3CC3)CC(=O)N[C@@H]2c2ccc(OC)cc2)cc1	none (no result: NR2E3 ag-1, GalR3 antag, NR2E3 ag-2, CHT allo act, CHT inh)
O=C1C=C(O)c2cccc3cccc1c23	NR2E3 ag-2 23.2 | NR2E3 ag confirm inactive | PPARg-NCOR2 ag inactive
CCOc1ccccc1NC(=O)CCSc1nc2n[nH]c(C)c2c(=N)n1-c1ccccc1Cl	NR2E3 ag-2 25.5 | NR2E3 ag confirm 31.8 | PPARg-NCOR2 ag 33.7
CCOc1ncccc1C(=O)Nc1ccc(C(=O)Nc2ccc(OC)cc2)cc1	NR2E3 ag-2 44.0 (no result: CHT allo act, CHT inh) | NR2E3 ag confirm 34.2 | PPARg-NCOR2 ag 32.5
CCOC(=O)c1cnc2c(CC)cccc2c1NCCCN1CCOCC1	none
Cc1cc(N2C(=O)C(O)=C(C(=O)c3cc4ccccc4o3)C2c2cccc(Cl)c2)no1 (stereo not given)	NR2E3 ag-2 22.3 | NR2E3 ag confirm 39.5 | PPARg-NCOR2 ag 45.2
CCc1nnc(NC(=O)c2sc3nc4cc(C)ccc4cc3c2N)s1	NR2E3 ag-2 36.8 | NR2E3 ag confirm inactive | PPARg-NCOR2 ag inactive
CCOc1ccc(-n2nc3c(=S)[nH]nc(C)c3c2C)cc1	NR2E3 ag-2 26.4 | NR2E3 ag confirm inactive | PPARg-NCOR2 ag 21.9
CCC1(C)Cc2c(sc3nc(SC)[nH]c(=S)c23)CO1 (stereo not given)	NR2E3 ag-2 21.7 (no result: NR2E3 ag-1, GalR3 antag, NR2F2 inh) | NR2E3 ag confirm inactive | PPARg-NCOR2 ag 48.1
N#Cc1nc(-c2ccc(F)cc2)oc1NCCN1CCOCC1	none
O=c1c2cc(O)c(O)cc2oc2cc(O)c(C3OC(CO)C(O)C(O)C3O)c(O)c12 (stereo not given)	NR2E3 ag-2 29.4 | NR2E3 ag confirm 19.9 | PPARg-NCOR2 ag inactive
CC(=O)Nc1ccc(NC(=O)c2cc([N+](=O)[O-])cc([N+](=O)[O-])c2)cc1	none
O=C(NNS(=O)(=O)c1ccc([N+](=O)[O-])cc1)c1ccc([N+](=O)[O-])cc1	none
Cc1nc2sc(C(=O)NCc3ccc4c(c3)OCO4)c(N)c2c(C)c1Cl	none (no result: NR2E3 ag-1, GalR3 antag, NR2E3 ag-2, CHT allo act, CHT inh)
C#CCn1c(=NC(=O)CSC(C)=O)sc2cc(F)ccc21	NR2E3 ag-2 26.7 (no result: GalR3 antag, NR2F2 inh) | NR2E3 ag confirm inactive | PPARg-NCOR2 ag 19.9
Cc1c(NC(=O)c2ncn[nH]2)cccc1-c1nc2ccccc2s1	NR2E3 ag-2 19.8 | NR2E3 ag confirm inactive | PPARg-NCOR2 ag inactive
O=S(=O)(CC1NCc2cc(F)ccc21)NCCc1ccccc1 (stereo not given)	none (no result: NR2E3 ag-1, GalR3 antag, NR2E3 ag-2, CHT allo act, CHT inh)
O=C(Nc1ccc2c(c1)OCCO2)c1ccc(Br)c(S(=O)(=O)N2CCOCC2)c1	none (no result: NR2E3 ag-2, CHT allo act, CHT inh)
CCSc1cnn(-c2ccccc2)c(=O)c1SCC	NR2E3 ag-2 21.5 | NR2E3 ag confirm inactive | PPARg-NCOR2 ag inactive
COC(=O)c1cc2c(-c3ccccc3)c(C)c3ccccn3c-2c1C(=O)OC	NR2E3 ag-2 27.7 | NR2E3 ag confirm 30.4 | PPARg-NCOR2 ag 29.4
COc1ccc(OCc2nc3c4cc(OC)c(OC)cc4nc(=S)n3[nH]2)cc1	NR2E3 ag-2 21.1 | NR2E3 ag confirm inactive | PPARg-NCOR2 ag inactive
COC(=O)C1=C[C@@H]([C@@H](C)[C@H](OC)c2ccccc2Br)[C@@H]2OCCC[C@H]12	none (no result: NR2E3 ag-1, GalR3 antag, NR2E3 ag-2, CHT allo act, CHT inh)
O=c1cc(OCc2ccccc2)cc[nH]1	NR2E3 ag-2 50.0 (no result: CHT allo act, CHT inh) | NR2E3 ag confirm 40.1 | PPARg-NCOR2 ag inactive
C[n+]1c(/C=C/c2ccc(O)cc2)ccc2ccccc21	none
CCOc1ccc(/C(O)=C2/C(=O)C(=O)N(CCOCCO)C2c2ccc(F)cc2)cc1 (stereo not given)	NR2E3 ag-2 19.9 | NR2E3 ag confirm inactive | PPARg-NCOR2 ag inactive
CCCC1CCC2(CC1)CCC2OC(=S)Nc1ccccc1 (stereo not given)	none (no result: NR2E3 ag-1, GalR3 antag, NR2E3 ag-2, CHT allo act, CHT inh)
COC(=O)c1c(Cl)c2n3ccccc3c(C)c(-c3ccccc3)c-2c1C(=O)OC	NR2E3 ag-2 61.0 | NR2E3 ag confirm 68.6 | PPARg-NCOR2 ag 69.8
COC(=O)c1cc(Br)c(=O)n(-c2nccs2)c1	NR2E3 ag-2 24.7 | NR2E3 ag confirm 22.5 | PPARg-NCOR2 ag 24.3
Cc1cc(=O)n(C2CCS(=O)(=O)C2)[nH]1 (stereo not given)	NR2E3 ag-2 32.6 | NR2E3 ag confirm inactive | PPARg-NCOR2 ag inactive
COc1ccc(Cn2nnnc2C(c2ccccn2)N2CCN(c3cc(Cl)ccc3C)CC2)cc1 (stereo not given)	none
CN1C(=O)c2cc(NC(=O)Nc3ccccc3)ccc2OC[C@H]2O[C@@H](CC(=O)NC3CCC3)CC[C@@H]21	none (no result: NR2E3 ag-1, GalR3 antag, NR2E3 ag-2, CHT allo act, CHT inh)
COc1cccc(C2C(C(=O)c3cc4ccccc4o3)=C(O)C(=O)N2c2cc(C)on2)c1 (stereo not given)	NR2E3 ag-2 26.8 | NR2E3 ag confirm 26.5 | PPARg-NCOR2 ag 26.4
CN(C(=O)c1ccc(NC(=O)Cc2ccc(NC(=O)C3CCN(C(=O)c4ccccc4)CC3)cc2)cc1)C1CC1	NR2E3 ag-2 20.8 (no result: CHT allo act, CHT inh) | NR2E3 ag confirm inactive | PPARg-NCOR2 ag inactive
COC(=O)[C@]12C=CCN1[C@H](c1ccc(OC)c(OC)c1)c1c(c3ccccc3n1S(=O)(=O)c1ccc(C)cc1)C2	none (no result: NR2E3 ag-1, GalR3 antag, NR2E3 ag-2, CHT allo act, CHT inh)
CN(C)c1ccc(C(=O)NC2CCCCN(Cc3ccc(Cl)cc3)C2=O)cc1 (stereo not given)	none (no result: NR2E3 ag-1, GalR3 antag, NR2E3 ag-2, CHT allo act, CHT inh)
Cc1cc(N2C(=O)C(O)=C(C(=O)c3cc4ccccc4o3)C2c2ccc(Br)cc2)no1 (stereo not given)	NR2E3 ag-2 24.3 | NR2E3 ag confirm 24.7 | PPARg-NCOR2 ag 30.2
